According to ChEMBL document CHEMBL3085764, “Azole-carbodithioate hybrids as vaginal anti-Candida contraceptive agents: design, synthesis and docking studies” (Eur J Med Chem, 2013):
Converted amounts (≈) assume the structure as drawn.

Experiments:
Sporothrix schenckii = experiment: Antifungal activity against Sporothrix schenckii after 48 hrs by broth microdilution technique; type: functional, organism-based
Outline: (§1)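 MIC by broth microdilution following NCCLS guidelines, in RPMI 1640 buffered with MOPS. Starting inoculum 1-5 × 10^3 CFU/mL. Plates incubated at 35 °C. MIC and IC50 read spectrophotometrically at 492 nm after 48 h.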

Klebsiella pneumoniae = experiment: Antibacterial activity against Klebsiella pneumoniae after 48 hrs by broth microdilution technique; type: functional
Outline: (§2)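 Broth microdilution following NCCLS guidelines in Mueller Hinton broth. Inoculum held at 1-5 × 10^3 cfu/mL. Plates incubated at 35 °C in a moist, dark chamber for 48 h. MIC and IC50 read spectrophotometrically at 492 nm.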

HeLa = experiment: Cytotoxicity against human HeLa cells after 5 hrs by LDH assay
Escherichia coli = experiment: Antibacterial activity against Escherichia coli ATCC 9637 after 48 hrs by broth microdilution technique; type: functional; conditions: ATCC 9637, 48 h; outline: as §2
[1] = Spermicidal activity in human semen assessed as sperm immobilization at 1.0 % w/v up to 30 seconds by phase contrast microscopy; type: functional
Candida albicans [2] = experiment: Antifungal activity against Candida albicans clinical isolate CDRI after 48 hrs by broth microdilution technique; type: functional, organism-based; outline: as §1
Candida albicans [3] = experiment: Antifungal activity against Candida albicans clinical isolate after 48 hrs by broth microdilution technique; type: functional, organism-based; outline: as §1
Pseudomonas aeruginosa = experiment: Antibacterial activity against Pseudomonas aeruginosa ATCC BAA-427 after 48 hrs by broth microdilution technique; type: functional; conditions: ATCC BAA-427, 48 h; outline: as §2
Staphylococcus aureus = experiment: Antibacterial activity against Staphylococcus aureus ATCC 25923 after 48 hrs by broth microdilution technique; type: functional; conditions: ATCC 25923, 48 h; outline: as §2
Candida albicans [4] = experiment: Antifungal activity against Candida albicans after 48 hrs by broth microdilution technique; type: functional, organism-based; outline: as §1
[5] = system: Trichophyton mentagrophytes; experiment: Antifungal activity against Trichophyton mentagrophytes after 48 hrs by broth microdilution technique; type: functional, organism-based; outline: as §1
Candida albicans [6] = experiment: Antifungal activity against Candida albicans MTCC 183 after 48 hrs by broth microdilution technique; type: functional, organism-based; conditions: MTCC 183, 48 h; outline: as §1
Trichomonas vaginalis = experiment: Trichomonacidal activity against Trichomonas vaginalis after 48 hrs by trypan blue exclusion assay; type: functional; conditions: read-out: MEC
Outline: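 T. vaginalis in log phase, grown in TYM with 10% FCS, vitamin mixture and penicillin/streptomycin at 37 °C. DMSO stocks ([…]) serially diluted in TYM down to 0.1 µg/mL; DMSO/TYM vehicle controls. 5 × 10^4 trophozoites added and incubated anaerobically at 37 °C. Viability checked by trypan blue from 3 to 48 h. MIC = lowest concentration killing all cells by 48 h. Three repeats.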

Cryptococcus neoformans = experiment: Antifungal activity against Cryptococcus neoformans after 48 hrs by broth microdilution technique; type: functional, organism-based; outline: as §1
[7] = Growth inhibition of Lactobacillus acidophilus after 72 hrs by colony counting method
Outline: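 Rogosa SL agar plates (7.5%, 0.132% acetic acid), with or without compound, inoculated with L. acidophilus (~70 […]/10 cm²). Incubated 72 h at 37 °C in 5% CO2/95% air. Colony number and size recorded. Value = average colony size (% of control) × colony number / 100.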

Candida albicans [8] = experiment: Antifungal activity against Candida albicans ATCC 10231 after 48 hrs by broth microdilution technique; type: functional, organism-based; conditions: ATCC 10231, 48 h; outline: as §1
[9] = Spermicidal activity in human semen assessed as sperm immobilization at 0.1 % w/v up to 30 seconds by phase contrast microscopy; type: functional
Candida parapsilosis = experiment: Antifungal activity against Candida parapsilosis ATCC 22019 after 48 hrs by broth microdilution technique; type: functional, organism-based; conditions: Lodderomyces parapsilosis, ATCC 22019, 48 h; outline: as §1
Aspergillus fumigatus = experiment: Antifungal activity against Aspergillus fumigatus after 48 hrs by broth microdilution technique; type: functional, organism-based; outline: as §1

Row | SMILES | IC50 (Sporothrix schenckii) [µg/mL] | MIC (Klebsiella pneumoniae) [µg/mL] | IC50 (HeLa) [µg/mL] | MIC (Escherichia coli) [µg/mL] | Activity [1] [%] | IC50 (Candida albicans [2]) [µg/mL] | IC50 (Candida albicans [3]) [µg/mL] | MIC (Pseudomonas aeruginosa) [µg/mL] | MIC (Staphylococcus aureus) [µg/mL] | IC50 (Candida albicans [4]) [µg/mL] | IC50 [5] [µg/mL] | IC50 (Candida albicans [6]) [µg/mL] | minimal effective concentration (Trichomonas vaginalis) [µg/mL] | IC50 (Cryptococcus neoformans) [µg/mL] | IC50 [7] [µg/mL] | IC50 (Candida albicans [8]) [µg/mL] | Activity [9] [%] | IC50 (Candida parapsilosis) [µg/mL] | IC50 (Aspergillus fumigatus) [µg/mL]
1 | CCCCSC(=S)n1ccnc1 | > 50 | ≥ 50 | 48.7 (≈ 243 µM) | ≥ 50 | 100 | 6.17 (≈ 30.8 µM) | 1.53 (≈ 7.64 µM) | ≥ 50 | ≥ 50 | 1.29 (≈ 6.44 µM) | > 50 | 5.41 (≈ 27 µM) | > 200 | 3.79 (≈ 18.9 µM) | 45.64 (≈ 228 µM) | 3.5 (≈ 17.5 µM) | 80 | 1.94 (≈ 9.68 µM) | 
2 | C=CCSC(=S)n1ccnc1C | 1.5 (≈ 7.56 µM) | ≥ 50 |  | ≥ 50 | 100 | 7.26 (≈ 36.6 µM) | 2.1 (≈ 10.6 µM) | ≥ 50 | ≥ 50 | 2.21 (≈ 11.1 µM) | > 50 | 3.61 (≈ 18.2 µM) | > 200 | 3.35 (≈ 16.9 µM) |  | 4.53 (≈ 22.8 µM) | 0 | 10.2 (≈ 51.2 µM) | 18.1 (≈ 91.3 µM)
3 | CCCCSC(=S)n1ccnc1C | 5.71 (≈ 26.6 µM) | ≥ 50 | 85.5 (≈ 399 µM) | ≥ 50 | 100 | 7.64 (≈ 35.6 µM) | 2.12 (≈ 9.89 µM) | ≥ 50 | ≥ 50 | 1.34 (≈ 6.25 µM) | 2.02 (≈ 9.42 µM) | 4.69 (≈ 21.9 µM) | > 200 | 5.57 (≈ 26 µM) | 220 (≈ 1030 µM) | 5.09 (≈ 23.7 µM) | 0 | > 50 | 23.8 (≈ 111 µM)
4 | CCCCCCCCSC(=S)n1ccnc1C | 4.47 (≈ 16.5 µM) | ≥ 50 |  | ≥ 50 | 100 | 19 (≈ 70.4 µM) | > 50 | ≥ 50 | ≥ 50 | 7.21 (≈ 26.7 µM) | > 50 | > 50 | > 200 | > 50 |  | > 50 | 100 | > 50 | > 50
5 | CCCCCCCCCCCCCCCCSC(=S)n1ccnc1C | > 50 | ≥ 50 |  | ≥ 50 | 95 | > 50 | > 50 | ≥ 50 | ≥ 50 | > 50 | 7.07 (≈ 18.5 µM) | > 50 | > 200 | > 50 |  | > 50 | 0 | > 50 | > 50
6 | CSC(=S)n1cncn1 | 4.34 (≈ 27.3 µM) | ≥ 50 | 53.7 (≈ 337 µM) | ≥ 50 | 100 | > 50 | > 50 | ≥ 50 | ≥ 50 | 1.43 (≈ 8.98 µM) | > 50 | 31.2 (≈ 196 µM) | > 200 | > 50 | 39.54 (≈ 248 µM) | 38 (≈ 239 µM) | 0 | > 50 | > 50
7 | C=CCSC(=S)n1cncn1 | 5.78 (≈ 31.2 µM) | ≥ 50 |  | ≥ 50 | 100 | 45.5 (≈ 246 µM) | > 50 | ≥ 50 | ≥ 50 | 2.53 (≈ 13.7 µM) | > 50 | > 50 | > 200 | > 50 |  | > 50 | 0 | > 50 | > 50
8 | CCCCSC(=S)n1cnc2ccccc21 | > 50 | ≥ 50 |  | ≥ 50 | 100 | 37.4 (≈ 149 µM) | > 50 | ≥ 50 | ≥ 50 | 6.39 (≈ 25.5 µM) | 1.4 (≈ 5.59 µM) | 21.8 (≈ 87.1 µM) | > 200 | > 50 |  | > 50 | 0 | > 50 | > 50
9 | CCCCCCCCSC(=S)n1cnc2ccccc21 | > 50 | ≥ 50 |  | ≥ 50 | 95 | > 50 | > 50 | ≥ 50 | ≥ 50 | > 50 | > 50 | > 50 | > 200 | > 50 |  | > 50 | 0 | > 50 | > 50
10 | CCCCCCCCCc1ccc(OCCOCCOCCOCCOCCOCCOCCOCCOCCO)cc1 [NONOXYNOL 9] |  |  | 37 (≈ 60 µM) |  | 100 |  |  |  |  |  |  |  | 37.4 |  | 21 (≈ 34 µM) |  | 100 |  | 
